Results taken from article PMC4643417 (Leukemia & lymphoma, 2015).
Each block holds one compound with its values, some of them ahead of it.

Columns and labels:
[1] = system: BCL2; settings: statement in discussion; cited from earlier work
[2] = system: BCLXL; settings: statement in discussion; cited from earlier work
[3] = system: patients with previously untreated CLL; experiment: Phase 2 randomized three-arm trial: investigator-assessed best response; assay type: in vivo, human
Outline: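 Open-label multicenter trial, randomized 1:1:1 and stratified by Binet stage and del(17p)/del(11q) (interphase FISH on marrow aspirates). Rituximab 375 mg/m2 week 1, then 500 mg/m2 weekly weeks 2–8, alone or with oral navitoclax (100 mg daily lead-in week, then 250 mg daily for 12 weeks). Investigator response by updated iwCLL at week 12, then every 12 weeks. ORR (CR+PR) with 95% CI; PFS by Kaplan–Meier.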

[4] = system: patients with previously untreated CLL; set-up: species or system human; settings: in vivo
[5] = in vivo
[6] = system: patients with CLL, BCL2 protein low or high subgroups; experiment: Association of baseline BCL2 protein expression; assay type: in vivo, human; settings: arm A (n = 24) / arms B + C pooled (n = 31)
Outline: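 Baseline bone marrow aspirates (optional consent), fresh: intracellular BCL2 staining by flow cytometry at a central lab within 72 h of collection, gated on CD19/CD5-positive CLL cells. Low/high subgroups split at median expression. Rituximab 375 mg/m2 week 1, then 500 mg/m2 weekly weeks 2–8, ± oral navitoclax (100 mg/day lead-in, then 250 mg/day). Odds ratios of objective response by logistic regression.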

[7] = system: patients with relapsed/refractory CLL; settings: phase 1 study, single-agent navitoclax; cited from earlier work
[8] = Navitoclax plasma pharmacokinetics; assay type: in vivo, human; settings: for AUC / Cmax / Tmax: human, plasma, po
[9] = ITT population, arm A (n = 40) / arm B (n = 38; navitoclax 12 weeks)
[10] = patients with del(17p), arm A (n = 11) / arm B (n = 12; navitoclax 12 weeks)

Compound: CC1(C)CCC(CN2CCN(c3ccc(C(=O)NS(=O)(=O)c4ccc(NCC5CCOCC5)c([N+](=O)[O-])c4)c(Oc4cnc5[nH]ccc5c4)c3)CC2)=C(c2ccc(Cl)cc2)C1 [ABT-199]
Affinity for BCL2 [1]: very high affinity
BCLXL inhibition [2]: effectively no BCLXL inhibition

Compound: rituximab
Best response: Missing [3, 9]: 3 (8) n (%)
Complete response (CR) [3, 9]: 0 (0) n (%)
Partial response (PR) [3, 9]: 14 (35) n (%)
Progressive disease [3, 9]: 2 (5) n (%)
Stable disease [3, 9]: 21 (53) n (%)
Overall response rate (complete [CR] and partial [PR]), investigator-assessed ([3]; arm A / arm B (navitoclax daily for 12 weeks)): 35%
Best response: Missing [3, 10]: 0 (0) n (%)
Complete response (CR) [3, 10]: 0 (0) n (%)
Partial response (PR) [3, 10]: 2 (18) n (%)
Progressive disease [3, 10]: 1 (9) n (%)
Stable disease [3, 10]: 8 (73) n (%)
Anemia/worsening of anemia [4]: 2 (5) n (%)
Any AEs [4]: 33 (87) n (%)
Any SAEs [4]: 5 (13) n (%)
Asthenia [4]: 0 (0) n (%)
Chills [4]: 0 (0) n (%)
Diarrhea [4]: 0 (0) n (%)
GI and abdominal pain [4]: 0 (0) n (%)
Grade 5 AEs [4]: 3%
Hyperbilirubinemia [4]: 0 (0) n (%)
Leukopenia [4]: 1 (3) n (%)
Liver enzyme increase [4]: 0 (0) n (%)
Neutropenia [4]: 3 (8) n (%)
Patients who withdrew from study due to AEs [4]: 0 [0%] n [%]
Respiratory tract infection [4]: 3 (8) n (%)
Thrombocytopenia [4]: 0 (0) n (%)
Vascular hypertensive disorders (hypertension) [4]: 0 (0) n (%)
Effect of navitoclax on the PK of rituximab [5]: does not affect the PK of rituximab
Week 8 rituximab concentration, post-infusion [5]: 576 ± 264 (n = 33) μg/mL
Week 8 rituximab concentration, pre-infusion [5]: 296 ± 175 (n = 33) μg/mL
Best response PR [6]: 6 (43%) n (%)
Best response SD or PD [6]: 8 (57%) n (%)

Time of maximum navitoclax concentration (Cmax) after oral administration [8]: approximately 6 h
AUC ([8]; 100 mg): 10500 ± 4100 ng·h/mL
Cmax ([8]; 100 mg): 2300 ± 900 ng/mL
Tmax ([8]; 100 mg): 6 h
AUC ([8]; 250 mg): 61200 ± 31200 ng·h/mL
Cmax ([8]; 250 mg): 3700 ± 2000 ng/mL
Tmax ([8]; 250 mg): 6.1 h
Discontinuation of navitoclax due to hyperbilirubinemia ([4]; human): 1 n
Discontinuation of navitoclax due to neutropenia ([4]; human): 1 n
Discontinuation of navitoclax due to pain ([4]; human): 1 n
Discontinuation of navitoclax due to reaction to the infusion of rituximab ([4]; human): 1 n
Discontinuation of navitoclax due to serum sickness ([4]; human): 1 n
Discontinuation of navitoclax due to thrombocytopenia ([4]; human): 1 n
Compound: CC1(C)CCC(c2ccc(Cl)cc2)=C(CN2CCN(c3ccc(C(=O)NS(=O)(=O)c4ccc(N[C@H](CCN5CCOCC5)CSc5ccccc5)c(S(=O)(=O)C(F)(F)F)c4)cc3)CC2)C1 [navitoclax]
Overall response rate (ORR) [7]: 35%
Patients who discontinued navitoclax due to an AE, total ([4]; human): 12 patients
Incidence of SAEs compared to patients treated with rituximab alone [4]: not increased
Reports of bleeding [4]: a single AE of self-limited epistaxis
